High-throughput results from PubChem BioAssay.
KCNK3 inh = human KCNK3 channel inhibition, primary screen | AID 602410 | CHO-KCNK3 thallium flux, FluxOR fluorescence; hits give low values | 340,000 tested, 0.84% active | O14649 | B-score at 10 µM;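 active means B-score under library mean minus 4 SD, starting fluorescence ratio at most library mean plus 5 SD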;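 further: more negative B-score means stronger inhibition of thallium flux through KCNK3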
KCNK9 inh = blocks the human KCNK9 two-pore domain potassium channel | HEK293 KCNK9, FluxOR thallium flux fluorescence; hits give low values | B-score at 10 µM | 310,000 tested, 1.2% active;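 active means ratio B-score over 3 SD below the library mean, with starting fluorescence within 5 SD of its mean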;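 further: negative B-score means less thallium flux so channel inhibition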
Target sequence (Q9NPC2 whole entry, looked up, the tested form may be a part): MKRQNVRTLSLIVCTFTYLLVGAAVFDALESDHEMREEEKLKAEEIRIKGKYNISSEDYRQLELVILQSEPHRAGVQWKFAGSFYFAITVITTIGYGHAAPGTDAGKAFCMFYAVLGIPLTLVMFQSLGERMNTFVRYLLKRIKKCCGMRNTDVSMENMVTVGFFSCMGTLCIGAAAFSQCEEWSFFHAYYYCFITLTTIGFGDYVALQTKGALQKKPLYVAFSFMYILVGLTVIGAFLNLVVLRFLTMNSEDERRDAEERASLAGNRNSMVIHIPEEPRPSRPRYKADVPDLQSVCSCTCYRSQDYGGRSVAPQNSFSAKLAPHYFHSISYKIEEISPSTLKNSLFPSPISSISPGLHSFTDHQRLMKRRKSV
KCNQ1 act = potentiates or activates the human KCNQ1 potassium channel | B-score at 10 µM | AID 2648 | CHO-K1 KCNQ1, thallium flux FluxOR fluorescence; hits give high values | P51787 | 310,000 tested, 0.35% active;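 active means fluorescence ratio B-score, a plate-corrected score, at least three library SD, with initial intensity B-score within 5 SD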
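Assay system: CHO-K1 cells stably expressing KCNQ1; Medium: assay buffer with matched DMSO; Also added: K+/Tl+ depolarizing stimulus; Dosing: single dose; Timing: dye 90 min, compound 20 min, room temperature; Measured by: kinetic FluxOR thallium fluorescence, 10-s 1-Hz baseline, 110-s post-stimulus read; Read-out: peak-minus-minimum fluorescence over initial fluorescence, negative-control normalized, B-scored.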
Kir21 block = inhibitors of mouse Kir2.1 inward-rectifier potassium channel; P35561; HEK293-Kir2.1, FluxOR thallium flux fluorescence; hits give low values; B-score at 10 µM; 310,000 tested, 0.85% active; AID 1672;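 active means fluorescence ratio B-score at or below minus 3 SD of library scores, with starting-brightness B-score within 2 SD, cut at about -4.2 in these data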;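 further: channel flux triggered by added potassium and thallium sulfate stimulus; B-score of peak minus minimum fluorescence over baseline after thallium stimulus; more negative B-score means stronger Kir2.1 block with less thallium influx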
hERG protect = hERG (human) protection from proarrhythmic block. 310,000 tested, 0.51% active. CHO-hERG, FluxOR thallium flux, dofetilide IC70 present. activation (rescue from dofetilide block), less the hit threshold, % at 10 µM. Q12809;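 active means activation above the mean of controls blocked by dofetilide plus 5 SD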;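 further: thallium influx through hERG after potassium depolarization seen as dye fluorescence rise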
KCNQ1 block = inhibitors of human KCNQ1 potassium channel | P51787 | CHO-K1 KCNQ1, FluxOR thallium flux fluorescence; hits give high values | B-score at 10 µM | 310,000 tested, 1.3% active | AID 2642;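 active means compounds whose thallium flux B-score, printed positive for inhibition, exceeds three library SD while starting fluorescence stays within three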;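 further: channel opened by potassium depolarization with thallium stimulus after 20 min compound exposure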
KCNK9 block conf = confirmation of human KCNK9 potassium channel inhibitors | shares compounds with KCNK9 inh | HEK293 KCNK9 cells, FluxOR thallium flux fluorescence | inhibition, % at 10 µM | 4,900 tested, 43% active;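 active means thallium signal inhibited by more than 5 SD of the compound-free buffer control wells, on both duplicate plates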;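 further: 0% = assay buffer control wells without compound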
Kir21 sel = selectivity of KCNK9 modulators against mouse Kir2.1; Kir2.1 cells, FluxOR thallium flux fluorescence; shares compounds with KCNK9 inh; inhibition, % at 10 µM; 4,900 tested, 4% active; AID 492993;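 active means thallium signal drop more than 5 SD beyond the mean of the no-compound control wells, seen in both duplicate plates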;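 further: signal is fluorescence rise after thallium addition divided by baseline fluorescence; plate controls were assay buffer only for no effect and full block by chlorpromazine control for full effect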
HEK293 Tl ctr = non-induced cell nonspecific activity of KCNK9 modulators. shares compounds with KCNK9 inh. non-induced KCNK9-HEK293, FluxOR thallium flux. inhibition, % at 10 µM. 4,900 tested, 40% active. AID 492997;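 active means thallium signal drop beyond 5 SD of the untreated control mean, on both duplicate plates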;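 further: plate controls were buffer only IC0 wells for no effect and SID17386958 at its maximal inhibitory level for full effect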
An asterisk follows results filed as active; i = inactive; . = no result shown. Rows were chosen to be rich in hits. Some 3.7% of all compounds tested hit in one or more screens of this group.

SMILES	KCNK3 inh	KCNK9 inh	KCNQ1 act	Kir21 block	hERG protect	KCNQ1 block	KCNK9 block conf	Kir21 sel	HEK293 Tl ctr
Cc1ccc(/C=C/C(=O)Nc2ccc(Oc3ccccc3)cc2)o1	i	i	i	-0.96	-11.2	i	i	i	i
COc1ccc(NC(=O)c2ccccc2Oc2ccccc2)c(OC)c1	i	-8.4*	i	-0.18	-8.7	i	55.0%*	i	29.5%*
O=C(/C=C/c1ccccc1)N1c2ccccc2Sc2ccc(C(F)(F)F)cc21	i	-9.17*	i	0.11	-14.1	i	26.0%*	i	35.5%*
CCCCNC(=O)c1onc(CSc2ccc(F)cc2)c1C(=O)NCCCC	i	i	i	2.27	-11.4	i	i	i	i
CCSCC1COC(c2cccn2Cc2ccc(C)cc2)=N1 (configuration not stated)	i	i	i	-0.08	-14.5	i	i	i	25.5%*
CC1=C(C(=O)Nc2ccc(C(=O)NC(C)c3ccccc3)cc2)SCCO1 (configuration not stated)	i	i	i	-0.36	-9.2	i	.	.	.
CC1Oc2cc3oc4c(O)c(O)ccc4c(=O)c3c(O)c2C1(C)C (configuration not stated)	i	i	i	2.64	-17.4	10*	i	i	i
O=C(NNC(=S)NC(=O)c1ccc(Br)cc1)c1ccc([N+](=O)[O-])cc1	i	i	i	0.05	-10.6	i	.	.	.
COc1ccc(C(=O)C2CC2c2ccc3c(c2)OCO3)cc1 (configuration not stated)	i	i	i	-0.69	-7.8	i	i	i	30.0%*
CN(Cc1ccccc1)c1nc(N)c([N+](=O)[O-])c(NCc2ccccc2)n1	i	-10.2*	i	-4.55*	-10.8	i	57.0%*	i	57.0%*
CCN(CC(=O)Nc1ccc(S(=O)(=O)N2CCCC2)cc1)CC(=O)Nc1ccccc1C(F)(F)F	i	.	.	.	.	.	.	.	.
CCC(C)[C@H](NC(=O)[C@H](Cc1ccccc1)n1c(=O)[nH]c2ccccc2c1=O)C(=O)NCC1CCC(C(=O)O)CC1 (some centres not stated)	i	i	i	-0.28	-4.9	i	.	.	.
O=[N+]([O-])c1cc(/C=N/OCc2c(Cl)cccc2Cl)ccc1N1CCOCC1	i	i	i	-0.02	-14.5	i	i	i	i
Nc1ncnc2c1ncn2[C@@H]1O[C@H](CNCc2ccc(-n3cccn3)cc2)[C@@H](O)[C@H]1O	i	.	.	.	.	.	.	.	.
CCOC(=O)N1CCN(C(=O)c2ccc3c(=O)n(Cc4ccc(Cl)cc4)c(=S)[nH]c3c2)CC1	i	i	i	0.35	-12.7	i	.	.	.
OC(CNCCc1ccc(C(F)(F)F)cc1)COc1ccc2ccccc2c1 (configuration not stated)	i	i	i	-0.14	-24.2	i	.	.	.
COc1ccc(CN2C(=O)CSCC2=O)cc1OC	i	i	i	0.25	-5.8	i	.	.	.
Cc1cccc(-n2nc(C(=O)c3ccco3)cc(-c3nc4ccccc4[nH]3)c2=N)c1	i	i	i	1.22	-23.1	10*	i	i	i
COc1ccc(NC(=O)CN2CCN(c3c(C)cc(C)cc3C)CC2)cc1	i	i	i	0.35	-8.5	i	i	39.5%*	i
O=C(NCC(=O)N1CC=C(c2ccccc2)CC1)c1ccc(F)cc1	i	.	.	.	.	.	.	.	.
N#CC(c1cccc(C(F)(F)F)c1)(c1ncc(C(F)(F)F)cc1Cl)N1CCOCC1 (configuration not stated)	i	i	i	0.72	-12.6	i	.	.	.
Nc1nonc1-n1nnc(C(=O)N/N=C/c2ccc(OCc3ccccc3)cc2)c1CN1CCCCC1	i	i	i	-0.42	-3.9	i	.	.	.
O=C(Nc1ccccc1Cl)C(Cl)C(=O)c1ccccc1 (configuration not stated)	i	.	.	.	.	.	.	.	.
CC1(C)CC(N2CCN(Cc3ccccc3)CC2)=CC(=[N+]2CCCCC2)C1	i	i	i	0.17	-11.9	i	.	.	.
Fc1ccccc1N1CCN(Cc2cc(-c3ccccc3)on2)CC1	i	i	i	0.02	-4.6	i	i	i	i
SMILES	KCNK3 inh	KCNK9 inh	KCNQ1 act	Kir21 block	hERG protect	KCNQ1 block	KCNK9 block conf	Kir21 sel	HEK293 Tl ctr
Cc1ccccc1NC(=O)c1sc2nc3c(c(-c4ccco4)c2c1N)CCC3	i	-8.12*	i	-0.43	-12.1	i	30.0%*	i	26.5%*
O=C(COc1ccccc1[N+](=O)[O-])Nc1ccccc1N1CCCCC1	i	i	i	0.48	-8.8	i	.	.	.
Cc1cccc(C)c1NC(=O)N1CCC(n2cnc3ccccc32)CC1	i	i	i	-0.38	-16.8	i	.	.	.
CCN1CCCc2cc(CN(CCN3CCOCC3)C(=S)Nc3cccc(Cl)c3)ccc21	i	i	i	0.08	-13.0	i	i	i	i
COc1ccc(CN(C)CC(O)COc2ccc(-c3ccccc3)cc2)cc1OC (configuration not stated)	i	i	i	-0.48	-18.2	i	.	.	.
CCCCCc1ccc(-c2ccc(/C=C/C(=O)O)cc2)nc1	i	i	i	-0.04	-3.4	i	.	.	.
CC1CN(Cc2cc(=O)oc3cc(O)ccc23)CC(C)O1 (configuration not stated)	i	i	i	-0.45	-6.8	i	.	.	.
O=C(NCc1ccccc1)c1onc(CSc2ccccn2)c1C(=O)NCc1ccccc1	i	i	i	0.58	-6.5	i	i	i	i
CCOc1cc(CNCCSc2nnnn2C)cc(Br)c1OCc1ccccc1F	i	-9.46*	i	0.04	-20.5	i	i	i	31.5%*
COC(=O)CCCC(=O)N1CCCC(C(=O)c2ccccc2SC)C1 (configuration not stated)	i	i	i	-0.2	-8.4	i	.	.	.
O=[N+]([O-])c1cc2oc3c(c2c(C=NCc2ccccc2)c1O)CCCC3	i	i	i	-0.29	-2.2	i	.	.	.
COc1cccc(NC(=O)C(C)SCc2ccccc2)c1 (configuration not stated)	i	i	i	0.21	-8.6	i	.	.	.
COc1ccc(N2CCN(C3CCCN(Cc4cccc(OC)c4)C3)CC2)cc1 (configuration not stated)	i	i	i	-1.16	-7.1	i	.	.	.
